In general, IC50 refers to the concentration needed to halve the response being measured. By half-life is commonly meant how long it takes for the measured level to halve.

Results on eight compounds are retold here after ChEMBL document CHEMBL1811809, “Design, synthesis and in vitro drug release investigation of new potential 5-FU prodrugs” (Eur J Med Chem, 2011).

Data set [1] in a line: Antiproliferative activity against human fibroblasts after 48 hrs by resazurin reduction test. The class given is cell-based. As to conditions: Fibroblast. A general note: Alamar Blue is a resazurin reagent that responds to reducing activity.
In the next data set the test system is MCF7. The data set is described as follows: Antiproliferative activity against human MCF7 cells after 48 hrs by resazurin reduction test. The class given is functional, cell-based. As to conditions: MCF7, 48 h. An outline of the steps: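 MCF 7 and PA 1 cells were kept as monolayers in MEM with 10% fetal calf serum, 1 mM pyruvate, vitamins, non-essential amino acids and gentamicin, at 37 °C and 5% CO₂. Cells were seeded at 5 × 10³ per well, left 16 h, then exposed continuously for 48 h; DMSO was 0.5% (v/v).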

The subject of the next data set is PA-1. Briefly: Antiproliferative activity against human PA1 cells after 48 hrs by resazurin reduction test. The class given is functional, cell-based. As to conditions: PA-1, 48 h. In outline:
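MCF 7 and PA 1 cells were kept as monolayers in MEM with 10% fetal calf serum, 1 mM pyruvate, vitamins, non-essential amino acids and gentamicin, at 37 °C and 5% CO₂. Cells were seeded at 5 × 10³ per well, left 16 h, then exposed continuously for 48 h; DMSO was 0.5% (v/v). Resazurin in serum- and phenol red-free MEM was added for 1 h at 37 °C, fluorescence read at ex 530/em 590 nm, and IC₅₀ taken from blank-corrected percent-of-control curves.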

Data set [2] can be described thus: Stability of the compound in PBS buffer assessed as degradation half life at 37 degC by HPLC analysis. The data set is classed as physicochemical. In outline: (§1)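 Each compound came from a 10 mM stock in methanol or methanol/acetonitrile 85:15, diluted 1:10 into PBS, MEM or human plasma and held at 37 ± 2 °C. Aliquots taken over time were quenched with equal-volume 10 mM ammonium formate pH 3, centrifuged, filtered, diluted 3:10 and run on gradient HPLC-UV (ammonium formate pH 3/acetonitrile; 264/258 nm). Half-lives came from log concentration versus time plots, usually in triplicate.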

A short description of data set [3]: Stability of the compound in MEM assessed as degradation half life at 37 degC by HPLC analysis. The class given is physicochemical. In outline:
as §1

Data set [4] can be described thus: Stability of the compound assessed as degradation half life in presence of plasma at 37 degC by HPLC analysis. The data set is classed as ADME, cell-free. In outline:
as §1

A value given as a limit tells only on which side of the number the result lay.

With `CC(=O)OC[C@H]1O[C@@H](n2cc(F)c(=O)[nH]c2=O)[C@H](F)[C@@H](OC(C)=O)[C@@H]1OC(C)=O`, the IC50 (in data set [1]; in the data set with MCF7; with PA-1) was above 50 µM in each case.
Consider `CC(=O)OC[C@H]1O[C@@H](NC(=O)Cn2cc(F)c(=O)[nH]c2=O)[C@H](F)[C@@H](OC(C)=O)[C@@H]1OC(C)=O`, for which the IC50 (in data set [1]; with MCF7; with PA-1) was above 50 µM throughout.
Turning to `CC(=O)OC[C@H]1O[C@@H](NC(=O)CNC(=O)n2cc(F)c(=O)[nH]c2=O)[C@H](F)[C@@H](OC(C)=O)[C@@H]1OC(C)=O`, the half-life in data set [2] was found to be 3 min; in data set [3], 2 min; in data set [4], 6 min. The results for the IC50 (in data set [1]; in the data set with MCF7; in the data set on PA-1) were 6.4 µM, 11 µM and 3 µM, respectively.
As for `CC(=O)OC[C@H]1O[C@@H](NC(=O)CCCNC(=O)n2cc(F)c(=O)[nH]c2=O)[C@H](F)[C@@H](OC(C)=O)[C@@H]1OC(C)=O`, the half-life in data set [2] is 8 min; in data set [3] it was 6 min; in data set [4], 10 min. Further, the IC50 is 15 µM in data set [1], 23 µM in the data set with MCF7 and 6 µM in the data set with PA-1.
As to `CC(=O)OC[C@H]1O[C@@H](NC(=O)CCCCCNC(=O)n2cc(F)c(=O)[nH]c2=O)[C@H](F)[C@@H](OC(C)=O)[C@@H]1OC(C)=O`, the half-life in data set [2] was 11 min; in data set [3], 8 min; in data set [4] it was 17 min. Besides, the IC50 worked out at 5 µM in data set [1], 8.1 µM in the data set with MCF7 and 4 µM in the data set with PA-1.
For `CC(=O)OC[C@H]1O[C@@H](NC(=O)CCCN(C)C(=O)n2cc(F)c(=O)[nH]c2=O)[C@H](F)[C@@H](OC(C)=O)[C@@H]1OC(C)=O`, the IC50 (in data set [1]; in the data set on MCF7; in the data set with PA-1) was above 50 µM in each case.
`CC(=O)OC[C@H]1O[C@@H](Oc2ccc(N(C)C(=O)n3cc(F)c(=O)[nH]c3=O)cc2)[C@H](F)[C@@H](OC(C)=O)[C@@H]1OC(C)=O`: the IC50 (in data set [1]; in the data set with MCF7; in the data set on PA-1) was above 50 µM in each case.
Consider `O=c1[nH]cc(F)c(=O)[nH]1` [FLUOROURACIL], for which the figures for the IC50 (in data set [1]; with PA-1) were 11 µM and 5 µM, respectively.
